What was measured:
Mus musculus [1] = experiment: Anticonvulsant activity after intraperitoneal injection into mice measured in a maximal electroshock scree (MES) screen; assay type: functional
Rattus norvegicus [2] = experiment: Compound was tested for anticonvulsant activity after Oral Administration into Rats by using MES screen test after 4h,dose 12.5 mg/kg; number of rats out of four which were protected; assay type: functional
Summary of the method: (§1)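 Rats received the compound orally. […] Rats were tested in the MES screen at 0.25, 0.5, 1, 2 and 4 h. Each value is the number of rats protected out of 4. The test followed NINDS procedures.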

Rattus norvegicus [3] = experiment: Compound was tested for anticonvulsant activity after Oral Administration into Rats by using MES screen test after 0.25h,dose 12.5 mg/kg; number of rats out of four which were protected; assay type: functional; summary of the method: as §1
Rattus norvegicus [4] = experiment: Compound was tested for anticonvulsant activity after Oral Administration into Rats by using MES screen test after 0.5h,dose 12.5 mg/kg; No activity was demonstarted; assay type: functional, organism-based; parameters: dose 12.5 mg/kg; summary of the method: as §1
Rattus norvegicus [5] = experiment: Compound was tested for anticonvulsant activity after Oral Administration into Rats by using MES screen test after 1h,dose 12.5 mg/kg; number of rats out of four which were protected; assay type: functional; summary of the method: as §1
Rattus norvegicus [6] = experiment: Compound was tested for anticonvulsant activity after Oral Administration into Rats by using MES screen test after 2h,dose 12.5 mg/kg; No activity was demonstarted; assay type: functional, organism-based; parameters: dose 12.5 mg/kg; summary of the method: as §1
Mus musculus [7] = experiment: Anticonvulsant activity after intraperitoneal injection into mice by using MES screen test after 0.5 hr; assay type: functional
Mus musculus [8] = experiment: Anticonvulsant activity after intraperitoneal injection into mice by using scPTZ screen after 0.5 hr; assay type: functional
Mus musculus [9] = experiment: Toxicity after intraperitoneal injection into mice by using toxicity screen test after 0.5 hr; assay type: organism-based; settings: in vivo, ip
Summary of the method: (§2)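 Mice injected intraperitoneally at 30, 100 and 300 mg/kg and examined 0.5 and 4 h afterwards. Each entry is the minimum dose giving activity (MES protection, scPTZ protection, or rotorod failure for neurotoxicity) in half or more of the mice. Activity is called absent if nothing occurs at 300 mg/kg.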

Mus musculus [10] = experiment: Compound was tested for toxicity after intraperitoneal injection into mice by using toxicity screen test after 4 hr; assay type: organism-based; settings: in vivo, ip; summary of the method: as §2
[11] = Compound was tested for toxicity after intraperitoneal injection into mice by using neurotoxicity screen test after 2 hr; assay type: organism-based; settings: mouse, in vivo, ip
Summary of the method: (§3)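 Quantitative intraperitoneal mouse testing in the MES, scPTZ or rotorod neurotoxicity screens at the peak time given for each compound (0.25–2 h). ED50 or TD50 reported in mg/kg with 95% CI and slope (SE).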

Rattus norvegicus [12] = experiment: Compound was tested for anticonvulsant activity after Oral Administration into Rats by using MES screen test after 4h,dose 30 mg/kg; number of rats out of four which were protected; assay type: functional; summary of the method: as §1
Rattus norvegicus [13] = experiment: Compound was tested for anticonvulsant activity after Oral Administration into Rats by using MES screen test after 0.25h,dose 30 mg/kg; No activity was demonstarted; assay type: functional, organism-based; parameters: dose 30 mg/kg; summary of the method: as §1
Rattus norvegicus [14] = experiment: Compound was tested for anticonvulsant activity after Oral Administration into Rats by using MES screen test after 2h,dose 30 mg/kg; number of rats out of four which were protected; assay type: functional; summary of the method: as §1
Rattus norvegicus [15] = experiment: Compound was tested for anticonvulsant activity after Oral Administration into Rats by using MES screen test after 0.5h,dose 30 mg/kg; number of rats out of four which were protected; assay type: functional; summary of the method: as §1
Rattus norvegicus [16] = experiment: Compound was tested for anticonvulsant activity after Oral Administration into Rats by using MES screen test after 1h,dose 30 mg/kg; number of rats out of four which were protected; assay type: functional; summary of the method: as §1
Rattus norvegicus [17] = experiment: Compound was tested for anticonvulsant activity after Oral Administration into rat by using MES screen test after 2 hr; assay type: functional
Summary of the method: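 Rats dosed orally, typically at 50 mg/kg first, then mostly 12.5 mg/kg (some compounds at 30 mg/kg), and tested by maximal electroshock. Four rats per compound, scored at 0.25, 0.5, 1, 2 and 4 h as the number of rats protected out of 4.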

[18] = Compound was tested for toxicity after oral administration in rat by using neurotoxicity screen test after 0.25-24 hr; assay type: organism-based; settings: in vivo
Summary of the method: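 Rat neurotoxicity after oral dosing, observed at 0.25, 0.5, 1, 2, 4, 6, 8 and 24 h (8 h omitted for one compound).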

Mus musculus [19] = experiment: Anticonvulsant activity after intraperitoneal injection into mice by using scPTZ screen test after 4 hr; assay type: functional
Rattus norvegicus [20] = experiment: Compound was tested for anticonvulsant activity after Oral Administration into Rats by using MES screen test after 0.25h,dose 12.5 mg/kg; No activity was demonstarted; assay type: functional, organism-based; parameters: dose 12.5 mg/kg; summary of the method: as §1
Rattus norvegicus [21] = experiment: Compound was tested for anticonvulsant activity after Oral Administration into Rats by using MES screen test after 1h,dose 12.5 mg/kg; No activity was demonstarted; assay type: functional, organism-based; parameters: dose 12.5 mg/kg; summary of the method: as §1
Rattus norvegicus [22] = experiment: Compound was tested for anticonvulsant activity after Oral Administration into Rats by using MES screen test after 2h,dose 12.5 mg/kg; number of rats out of four which were protected; assay type: functional; summary of the method: as §1
[23] = Partition coefficient (logP); assay type: physicochemical; settings: octanol/water
Summary of the method: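 Partition between 1-octanol and buffer at pH 7.4, with solutions prepared in 1-octanol before buffer is added. Quantified by UV, using λmax and ε values measured in 1-octanol.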

Rattus norvegicus [24] = experiment: Compound was tested for anticonvulsant activity after Oral Administration into Rats by using MES screen test after 4h,dose 50 mg/kg; number of rats out of four which were protected; assay type: functional; summary of the method: as §1
Rattus norvegicus [25] = experiment: Compound was tested for anticonvulsant activity after Oral Administration into Rats by using MES screen test after 2h,dose 50 mg/kg; number of rats out of four which were protected; assay type: functional; summary of the method: as §1
Rattus norvegicus [26] = experiment: Compound was tested for anticonvulsant activity after Oral Administration into Rats by using MES screen test after 0.25h,dose 50 mg/kg; No activity was demonstarted; assay type: functional, organism-based; parameters: dose 50 mg/kg; summary of the method: as §1
Rattus norvegicus [27] = experiment: Compound was tested for anticonvulsant activity after Oral Administration into Rats by using MES screen test after 0.5h,dose 50 mg/kg; number of rats out of four which were protected; assay type: functional; summary of the method: as §1
Rattus norvegicus [28] = experiment: Compound was tested for anticonvulsant activity after Oral Administration into Rats by using MES screen test after 1h,dose 50 mg/kg; number of rats out of four which were protected; assay type: functional; summary of the method: as §1
Mus musculus [29] = experiment: Compound was tested for anticonvulsant activity after intraperitoneal injection into mice by using MES screen test after 1 hr; assay type: functional; settings: ip; summary of the method: as §3
[30] = Compound was tested for toxicity after intraperitoneal injection into mice by using neurotoxicity screen test after 1 hr; assay type: organism-based; settings: mouse, in vivo, ip; summary of the method: as §3
Rattus norvegicus [31] = experiment: Compound was tested for anticonvulsant activity after Oral Administration into Rats by using MES screen test after 0.25h,dose 50 mg/kg; number of rats out of four which were protected; assay type: functional; summary of the method: as §1
Mus musculus [32] = experiment: Compound was tested for anticonvulsant activity after intraperitoneal injection into mice by using scPTZ screen test after 1 hr; assay type: functional; settings: ip; summary of the method: as §3

Row | Compound | Dose (Mus musculus [1]) | Activity (Rattus norvegicus [2]) | Activity (Rattus norvegicus [4]) | Dose (Mus musculus [7]) | Dose (Mus musculus [8]) | Dose (Mus musculus [9]) | Dose (Mus musculus [10]) | Activity (Rattus norvegicus [20]) | Activity (Rattus norvegicus [21]) | Activity (Rattus norvegicus [22]) | Activity (Rattus norvegicus [24]) | Activity (Rattus norvegicus [25]) | Activity (Rattus norvegicus [27]) | Activity (Rattus norvegicus [28]) | further results
1 | NC(=O)N/N=C\c1ccc(OC(=O)c2ccc(Cl)cc2)cc1 | 300 mg/kg | 2 | No activity | – | – | – | – | – | – | – | – | – | – | – | Activity (Rattus norvegicus [3]): 1; Activity (Rattus norvegicus [5]): 1; Activity (Rattus norvegicus [6]): No activity
2 | CC/C(=N/NC(N)=O)c1ccc(Oc2ccc(Cl)cc2)cc1 | – | – | – | 30 mg/kg | 300 mg/kg | 300 mg/kg | 100 mg/kg | – | – | – | – | – | – | – | TD50 at 2 h [11]: < 100 mg/kg; Activity (Rattus norvegicus [12]): 4; Activity (Rattus norvegicus [13]): No activity; Activity (Rattus norvegicus [14]): 4; Activity (Rattus norvegicus [15]): 1; Activity (Rattus norvegicus [16]): 4; ED50 (Rattus norvegicus [17]): 2.89 mg/kg; TD50 [18]: > 500 mg/kg
3 | NC(=O)N/N=C\c1ccc(Oc2ccc(-c3ccccc3)cc2)cc1 | 300 mg/kg | 1 | No activity | – | – | – | 300 mg/kg | No activity | No activity | 3 | – | – | – | – | Dose (Mus musculus [19]): 300 mg/kg
4 | CC/C(=N/NC(N)=O)c1ccc(Sc2ccccc2)cc1 | 30 mg/kg | – | – | 30 mg/kg | 100 mg/kg | 100 mg/kg | 100 mg/kg | – | – | – | – | – | – | – | Dose (Mus musculus [19]): 100 mg/kg; Activity (Rattus norvegicus [12]): 4; Activity (Rattus norvegicus [13]): No activity; Activity (Rattus norvegicus [14]): 3; Activity (Rattus norvegicus [15]): 3; Activity (Rattus norvegicus [16]): 4; ED50 (Rattus norvegicus [17]): 18.6 mg/kg
5 | NC(=O)N/N=C\c1ccc(Oc2ccncc2)cc1 | 300 mg/kg | 2 | No activity | – | – | – | – | No activity | No activity | – | – | – | – | – | Activity (Rattus norvegicus [6]): No activity
6 | CCCCc1ccc(Oc2ccc(/C=N/NC(N)=O)cc2)cc1 | 100 mg/kg | 2 | No activity | 300 mg/kg | – | – | 300 mg/kg | No activity | No activity | 1 | – | – | – | – | –
7 | NC(=O)N/N=C/c1ccc(Oc2ccccc2)cc1 | 300 mg/kg | – | – | 100 mg/kg | – | – | – | – | – | – | 4 | 4 | 3 | 4 | logP [23]: 2.66; Activity (Rattus norvegicus [26]): No activity
8 | NC(=O)N/N=C/c1ccc(Oc2ccc(F)cc2)cc1 | 100 mg/kg | – | – | 30 mg/kg | – | – | – | – | – | – | 4 | 4 | 4 | 4 | logP [23]: 1.91; ED50 (Mus musculus [29]): 12.9 mg/kg; TD50 at 1 h [30]: 108 mg/kg; Activity (Rattus norvegicus [31]): 2; TD50 [18]: > 500 mg/kg; ED50 (Mus musculus [32]): > 54 mg/kg
9 | N=C(N)N/N=C/c1ccc(Oc2ccc(F)cc2)cc1 | 30 mg/kg | 2 | No activity | 300 mg/kg | 30 mg/kg | 100 mg/kg | 100 mg/kg | No activity | No activity | 1 | – | – | – | – | –
10 | NC(=O)N/N=C/c1ccc(Oc2ccc(F)cc2Cl)cc1 | 30 mg/kg | – | – | 30 mg/kg | – | 100 mg/kg | 300 mg/kg | – | – | – | 4 | 4 | 4 | 4 | ED50 (Mus musculus [29]): 13.1 mg/kg; TD50 at 1 h [30]: 62.5 mg/kg; Activity (Rattus norvegicus [31]): 4; ED50 (Mus musculus [32]): > 68 mg/kg

From ChEMBL document CHEMBL1129428 (J Med Chem, 1996)
